bIAP act: increases bovine intestinal alkaline phosphatase activity. purified bovine IAP, CDP-star luminescence, 30 min; active compounds read high; fold of DMSO-control signal, blank-subtracted. activation factor at 20 µM. actives 0.17% (n = 200,000);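 active means activation factor of 2 or more at 20 µM, a signal rise over negative controls twice the positive control's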
bIAP inh: intestinal alkaline phosphatase (bovine) inhibition; inhibition, % at 20 µM; AID 1019; purified bovine IAP, CDP-star luminescence, 30 min; 190,000 tested, under 10 active;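 active means over 50% inhibition of intestinal alkaline phosphatase at 20 µM in the single-dose screen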
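Assay system – bovine IAP enzyme · Quantity – bovine IAP at 1/65,000,000 final dilution · Detection – CDP-star luminescence signal · Times – 30 min reaction at room temperature · Also added – CDP-star substrate at 30 µM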
mIAP block: blocks mouse intestinal alkaline phosphatase; purified mouse IAP, CDP-Star luminescence, 30 min; inhibition, % at 10 µM; actives 0.2% (n = 330,000); AID 2806;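 active means inhibition of at least 40% at 10 µM in the primary screen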
hIAP activ: human IAP activation; P09923; purified human IAP, CDP-Star luminescence, 30 min; active compounds read high; 1 = vehicle-only enzyme, 0 = enzyme-free background; activation factor at 10 µM; actives 0.16% (n = 330,000); AID 2524;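 active means activation factor of the enzyme at least 2-fold when tested at 20 µM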
Target sequence (P09923 whole entry, looked up): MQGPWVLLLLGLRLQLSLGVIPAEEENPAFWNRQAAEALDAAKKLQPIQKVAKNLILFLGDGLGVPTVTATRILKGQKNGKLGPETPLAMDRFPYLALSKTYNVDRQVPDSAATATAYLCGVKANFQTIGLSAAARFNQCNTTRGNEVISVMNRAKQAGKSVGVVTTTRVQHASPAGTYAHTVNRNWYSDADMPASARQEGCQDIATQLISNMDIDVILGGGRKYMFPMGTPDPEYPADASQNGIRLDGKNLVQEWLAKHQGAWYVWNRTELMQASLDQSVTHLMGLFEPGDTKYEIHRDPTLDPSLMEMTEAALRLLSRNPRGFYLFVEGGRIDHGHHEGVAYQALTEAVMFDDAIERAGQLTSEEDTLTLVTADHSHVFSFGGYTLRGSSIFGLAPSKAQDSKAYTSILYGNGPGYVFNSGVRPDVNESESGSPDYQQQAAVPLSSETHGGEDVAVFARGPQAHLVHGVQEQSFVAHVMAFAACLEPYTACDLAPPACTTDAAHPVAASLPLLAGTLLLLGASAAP
mIAP activ: increases mouse intestinal alkaline phosphatase activity | actives 0.24% (n = 330,000) | muIAP, CDP-Star luminescence, 30 min; active compounds read high; 1 = vehicle-only enzyme signal, 0 = enzyme-free wells | AID 2805 | activation factor at 10 µM;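 active means activation factor of at least 2 at 20 µM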
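Assay system: mouse IAP enzyme; Reagent: CDP-Star chemiluminescent phosphatase substrate; Compound: DMSO-dissolved test compounds; Incubation: 30 min, room temperature; Technique: luminescence from enzymatic CDP-Star hydrolysis; Controls: DMSO-only wells and no-enzyme negative control.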
hIAP inh: human IAP inhibition; P09923; purified IAP, CDP-Star luminescence, 30 min; inhibition, % at 10 µM; actives 0.12% (n = 330,000); AID 2544;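 active means inhibition reaching a set limit with compound at 10 µM in the primary screen, cut at about 35% in these data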
Numbers stand for hits. Rows were chosen to be rich in hits. Some 0.72% of all compounds tested hit in one or more screens of this group.

`CCCC(=O)Nc1cc(OC)c(C(=O)OC)cc1Cl` gave bIAP act inactive, bIAP inh inactive, mIAP block inactive, hIAP activ inactive, mIAP activ inactive and hIAP inh inactive.
`CCn1c2ccccc2c2cc(NC(=O)C3CCN(S(=O)(=O)c4cccs4)CC3)ccc21` gave bIAP act inactive, bIAP inh inactive, mIAP block inactive, hIAP activ inactive, mIAP activ 3 and hIAP inh inactive.
CCc1cc(Cn2nc(-c3ccccc3)cc2C(=O)NCc2cccs2)on1 was read as mIAP block inactive, hIAP activ inactive, mIAP activ 3.6 and hIAP inh inactive.
CC(C)(C)OC(=O)N1CCN(C(=O)c2[nH]cnc2C(=O)N[C@@H](Cc2ccccc2)C(=O)OCc2ccccc2)CC1 was read as mIAP block inactive, hIAP activ inactive, mIAP activ inactive and hIAP inh inactive.
For COc1ccc(NC(=O)N(C)C[C@H]2Oc3ccc(NC(=O)C4CC4)cc3CC(=O)N([C@@H](C)CO)C[C@@H]2C)cc1 the results were mIAP block inactive, hIAP activ inactive, mIAP activ inactive and hIAP inh inactive.
Screening CC1(C)OC(c2ccccc2)=C/C(=C/C=C2C(=O)c3ccccc3C2=O)O1 returned bIAP act inactive, bIAP inh inactive, mIAP block inactive, hIAP activ inactive, mIAP activ inactive and hIAP inh 49.
For Cc1ccc(C(=O)NNC(=S)NC(=O)c2ccccc2)cc1 the results were mIAP block inactive, hIAP activ inactive, mIAP activ inactive and hIAP inh inactive.
`CC1(c2ccc([N+](=O)[O-])cc2)NC(=O)N(CC(=O)Nc2cccnc2Cl)C1=O` (stereo not drawn) gave mIAP block inactive, hIAP activ inactive, mIAP activ inactive and hIAP inh inactive.
Screening COc1cc(CNCCN2CCOCC2)ccc1OCc1ccc(Cl)cc1Cl returned bIAP act inactive, bIAP inh inactive, mIAP block inactive, hIAP activ inactive, mIAP activ inactive and hIAP inh inactive.
For O=C(COC(=O)C1CCN(S(=O)(=O)c2ccccc2)CC1)NCCc1ccccc1 the results were mIAP block inactive, hIAP activ inactive, mIAP activ inactive and hIAP inh inactive.
`CNC(=O)CSc1nc2nn(-c3ccccc3)c(=O)c-2c2n1CCCCC2` gave bIAP act inactive, bIAP inh inactive, mIAP block inactive, hIAP activ inactive, mIAP activ inactive and hIAP inh inactive.
CCN(CC)c1ccc(S(=O)(=O)N2CCOCC2)cc1NC(=O)CNCc1ccccc1 was read as mIAP block inactive, hIAP activ inactive, mIAP activ inactive and hIAP inh inactive.
CNC[C@@H]1Oc2ccc(NC(=O)Nc3ccccc3)cc2C(=O)N([C@@H](C)CO)C[C@H]1C was read as mIAP block inactive, hIAP activ inactive, mIAP activ 2.3 and hIAP inh inactive.
Screening O=C1S/C(=C\C=C\c2ccco2)C(=O)N1c1ccccc1 returned bIAP act inactive, bIAP inh inactive, mIAP block 76, hIAP activ inactive, mIAP activ inactive and hIAP inh inactive.
`O=C(Nc1ccccc1N1CCOCC1)c1ccc([N+](=O)[O-])s1` gave mIAP block inactive, hIAP activ inactive, mIAP activ inactive and hIAP inh inactive.
`COc1cc(CNCc2ccccn2)ccc1OCc1ccc(Cl)cc1Cl` gave bIAP act 2.7, bIAP inh inactive, mIAP block inactive, hIAP activ inactive, mIAP activ inactive and hIAP inh inactive.
For CC1CCCN(C(=O)c2nn(C)c3c2CS(=O)(=O)c2ccccc2-3)C1 (stereo not drawn) the results were mIAP block inactive, hIAP activ inactive, mIAP activ inactive and hIAP inh inactive.
`COc1ccc(C2=NOC(Cn3nc(-c4ccccc4)cc3C(=O)NCc3cccs3)C2)cc1` (stereo not drawn) gave mIAP block inactive, hIAP activ inactive, mIAP activ 2.9 and hIAP inh inactive.
COc1cccc(NC(=O)Nc2cc(Cl)ccc2C)c1 was read as bIAP act inactive, bIAP inh inactive, mIAP block inactive, hIAP activ inactive, mIAP activ 2.2 and hIAP inh inactive.
Screening CC(C)COc1ccc(CNC(=S)NCc2ccccc2)cc1 returned bIAP act inactive, bIAP inh inactive, mIAP block inactive, hIAP activ inactive, mIAP activ 3.7 and hIAP inh inactive.
`C=CC(=O)Nc1ccc(N(C)c2ccnc(Nc3ccc(N4CCN(C)CC4)cc3)n2)cc1` gave mIAP block inactive, hIAP activ inactive, mIAP activ inactive and hIAP inh inactive.
`O=C(NNC(=O)C1CCCCC1)c1ccco1` gave bIAP act inactive, bIAP inh inactive, mIAP block inactive, hIAP activ inactive, mIAP activ inactive and hIAP inh inactive.
`COc1ccc(CN2CCC(n3nccc3NC(=O)C3CCCC3)CC2)cc1` gave mIAP block inactive, hIAP activ inactive, mIAP activ inactive and hIAP inh inactive.
`COCCn1c(=NC(=O)CSCC(=O)N2CCOCC2)sc2ccccc21` gave mIAP block inactive, hIAP activ inactive, mIAP activ inactive and hIAP inh inactive.
Screening Cc1cc(C(=O)N[C@H](c2ccccc2)[C@@]2(C)C[C@@H]2[C@@H](C)C(=O)Nc2ccc3ccccc3c2)n(C)n1 returned bIAP act inactive, bIAP inh inactive, mIAP block inactive, hIAP activ inactive, mIAP activ 2.1 and hIAP inh inactive.
For O=C(/C=C/c1cccc([N+](=O)[O-])c1)NCCSCc1cccc(Cl)c1 the results were bIAP act inactive, bIAP inh inactive, mIAP block inactive, hIAP activ inactive, mIAP activ inactive and hIAP inh inactive.
`O=C(COc1ccc([N+](=O)[O-])cc1)NNC(=O)Nc1ccccc1F` gave mIAP block 44, hIAP activ inactive, mIAP activ inactive and hIAP inh inactive.
For CCOC(=O)C1=C(N)n2c(s/c(=C/c3ccco3)c2=O)=C(C(=O)OC)C1c1ccco1 (stereo not drawn) the results were bIAP act inactive and bIAP inh inactive.
`COc1ccc(-c2csc(NC(=S)NC(=O)c3ccccc3)n2)cc1Br` gave mIAP block inactive, hIAP activ inactive, mIAP activ inactive and hIAP inh inactive.
For Cc1ccc2cc(/C=N/NC(=O)c3ccccc3O)c(Cl)nc2c1 the results were bIAP act 2.1, bIAP inh inactive, mIAP block inactive, hIAP activ inactive, mIAP activ inactive and hIAP inh inactive.
For CCCCC(=O)NC(=S)Nc1ccccc1C(=O)Nc1ccccc1 the results were bIAP act inactive, bIAP inh inactive, mIAP block inactive, hIAP activ inactive, mIAP activ inactive and hIAP inh inactive.
For Fc1ccccc1CNC(=S)Nc1cccc(C(F)(F)F)c1 the results were bIAP act inactive, bIAP inh inactive, mIAP block inactive, hIAP activ inactive, mIAP activ 2.7 and hIAP inh inactive.
